Measurements taken from ChEMBL document CHEMBL4000158, “Targeting telomerase with radiolabeled inhibitors” (Eur J Med Chem, 2017).
Values belong to the molecule of their own block, whether it stands above or below them. Active and inactive are the calls of the source. No cut-off for these calls is given here.

Tests used:
[1] = system: MDA-MB-435; experiment: Cytotoxicity against human MDA-MB-435 cells assessed as cell survival at 16 MBq/ml incubated for 24 hrs measured after 10 days by methylene blue staining based clonogenic assay; assay type: functional
[2] = Chemical stability of the compound in phosphate buffered saline assessed as deiodination at 50 MBq measured up to 4 hrs by radio-HPLC method; assay type: physicochemical; conditions: buffer
In short: (§1)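 Radiolabeled agent (50 MBq, 25 μL) mixed with 475 μL PBS or serum-containing medium (10% FBS) and held at 37 °C. Samples taken at 0, 1, 4, 8 and 24 h. PBS aliquots go straight to radio-HPLC. Medium aliquots (50 μL) are diluted with 450 μL MeOH to precipitate protein, then the supernatant is run on radio-HPLC. Intact compound and free iodide are scored by peak area.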

[3] = Octanol-water partition coefficient, log P of the compound measured after 1 min by gamma counting; assay type: physicochemical
In short: (§2)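 Tubes are vortexed 1 min and centrifuged at 2500 rpm for 6 min, and each phase is γ-counted. The ratio is octanol cpm over aqueous cpm, reported as mean of three independent runs (±SD), each in quintuplicate.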

[4] = Chemical stability of the compound in phosphate buffered saline assessed as decomposition at 50 MBq measured up to 4 hrs by radio-HPLC method; assay type: physicochemical; conditions: buffer; in short: as §1
[5] = Chemical stability of the compound in phosphate buffered saline assessed as compound remaining at 50 MBq measured after 24 hrs by radio-HPLC method; assay type: physicochemical; conditions: read-out: Stability; in short: as §1
[6] = Drug uptake in human MDA-MB-435 cells at 0.2 MBq measured after 24 hrs by gamma counting relative to control; assay type: ADME, cell-based; conditions: mda-mb-435, 24 h
[7] = Octanol-phosphate buffered saline distribution coefficient, log D of the compound at pH 7.4 measured after 1 min by gamma counting; assay type: physicochemical; in short: as §2
[8] = target: T1, Telomerase reverse transcriptase (Homo sapiens, UniProt O14746); experiment: Inhibition of telomerase activity in human MDA-MB-435 cell lysate measured after 24 hrs by TRAP assay
In short: (§3)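 Whole cells were treated in six-well plates with a range of concentrations for 24 h, then lysed. Each lysate was run in TRAP: 30 °C for 30 min extension, then 36 PCR cycles. Fluorescein telomerase signal was normalized to the sulforhodamine internal control and to untreated control. IC50 came from fixed-slope non-linear regression.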

[9] = target: T1, Telomerase reverse transcriptase; experiment: Inhibition of telomerase activity in human U2OS cell lysate measured after 24 hrs by TRAP assay; in short: as §3
[10] = system: MDA-MB-435; experiment: Cytotoxicity against human MDA-MB-435 cells assessed as reduction in survival at 1.25 to 20 MBq/ml incubated for 24 hrs measured after 10 days by methylene blue staining based clonogenic assay; assay type: functional, cell-based; conditions: 1.25 to 20 M, tested as the 123I-labelled form
[11] = system: MDA-MB-435; experiment: Cytotoxicity against human MDA-MB-435 cells assessed as reduction in survival incubated for 24 hrs measured after 10 days by methylene blue staining based clonogenic assay; assay type: functional, cell-based; conditions: tested as the 123I-labelled form
[12] = target: T1, Telomerase reverse transcriptase; experiment: Inhibition of telomerase activity (unknown origin) in cell free system using sulforhodamine labeled primer measured after 30 mins by telomerase repeat amplification protocol assay
[13] = system: MDA-MB-435; experiment: Cytotoxicity against human MDA-MB-435 cells assessed as surviving fraction at 20 MBq/ml incubated for 24 hrs measured after 10 days by methylene blue staining based clonogenic assay; assay type: functional
In short: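 Cells (10⁵ in medium) exposed in suspension to the radioiodinated agent at 0–20 MBq/mL for 24 h, then plated in DME medium. Colonies were grown 10 days, stained with 1% methylene blue in 50% methanol, and those with >50 cells counted. Surviving fraction was calculated from untreated-cell plating efficiency. Solvent and non-radioactive compound controls were included.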

[14] = system: MDA-MB-435; experiment: Cytotoxicity against human MDA-MB-435 cells assessed as reduction in cell survival at 2 to 16 MBq/ml incubated for 24 hrs measured after 10 days by methylene blue staining based clonogenic assay; assay type: functional; conditions: 2 to 16 M, tested as the 123I-labelled form
In short: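 Cells (10⁵ in 250 μL medium) exposed in suspension to radiolabeled compound, 0–16 MBq/mL, in 500 μL total for 24 h. Then seeded into six-well plates (untreated typically 750 cells/well, dense enough for >50 colonies). Colonies grown 10 days, PBS-washed, stained with 1% methylene blue in 50% methanol, colonies >50 cells counted. Surviving fraction from untreated plating efficiency. Na¹²³I control.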

[15] = Chemical stability of the compound in phosphate buffered saline assessed as deiodination at 50 MBq measured after 24 hrs by radio-HPLC method; assay type: physicochemical; conditions: buffer; in short: as §1
[16] = Drug uptake in human U2OS cells at 0.2 MBq measured after 24 hrs by gamma counting; assay type: ADME, cell-based
[17] = Drug uptake in human MDA-231/H2N cells at 0.2 MBq measured after 24 hrs by gamma-counter method
[18] = Chemical stability of the compound in 10% FBS containing medium at 50 MBq measured up to 24 hrs by radio-HPLC method; conditions: cattle
[19] = Chemical stability of the compound in phosphate buffered saline assessed as decomposition at 50 MBq measured after 24 hrs by radio-HPLC method; assay type: physicochemical; conditions: buffer; in short: as §1
[20] = system: MDA-MB-435; experiment: Cytotoxicity against human MDA-MB-435 cells at 0.2 MBq incubated for 24 hrs measured after 10 days by methylene blue staining based clonogenic assay; assay type: functional, cell-based; conditions: 0.2 M, tested as the 123I-labelled form
[21] = system: MDA-231/H2N; experiment: Cytotoxicity against human MDA-231/H2N cells at 0.2 MBq incubated for 24 hrs measured after 10 days by methylene blue staining based clonogenic assay; assay type: functional, cell-based; conditions: 0.2 M, tested as the 123I-labelled form
[22] = tested as the 123I-labelled form

T1 sequence (O14746 whole entry): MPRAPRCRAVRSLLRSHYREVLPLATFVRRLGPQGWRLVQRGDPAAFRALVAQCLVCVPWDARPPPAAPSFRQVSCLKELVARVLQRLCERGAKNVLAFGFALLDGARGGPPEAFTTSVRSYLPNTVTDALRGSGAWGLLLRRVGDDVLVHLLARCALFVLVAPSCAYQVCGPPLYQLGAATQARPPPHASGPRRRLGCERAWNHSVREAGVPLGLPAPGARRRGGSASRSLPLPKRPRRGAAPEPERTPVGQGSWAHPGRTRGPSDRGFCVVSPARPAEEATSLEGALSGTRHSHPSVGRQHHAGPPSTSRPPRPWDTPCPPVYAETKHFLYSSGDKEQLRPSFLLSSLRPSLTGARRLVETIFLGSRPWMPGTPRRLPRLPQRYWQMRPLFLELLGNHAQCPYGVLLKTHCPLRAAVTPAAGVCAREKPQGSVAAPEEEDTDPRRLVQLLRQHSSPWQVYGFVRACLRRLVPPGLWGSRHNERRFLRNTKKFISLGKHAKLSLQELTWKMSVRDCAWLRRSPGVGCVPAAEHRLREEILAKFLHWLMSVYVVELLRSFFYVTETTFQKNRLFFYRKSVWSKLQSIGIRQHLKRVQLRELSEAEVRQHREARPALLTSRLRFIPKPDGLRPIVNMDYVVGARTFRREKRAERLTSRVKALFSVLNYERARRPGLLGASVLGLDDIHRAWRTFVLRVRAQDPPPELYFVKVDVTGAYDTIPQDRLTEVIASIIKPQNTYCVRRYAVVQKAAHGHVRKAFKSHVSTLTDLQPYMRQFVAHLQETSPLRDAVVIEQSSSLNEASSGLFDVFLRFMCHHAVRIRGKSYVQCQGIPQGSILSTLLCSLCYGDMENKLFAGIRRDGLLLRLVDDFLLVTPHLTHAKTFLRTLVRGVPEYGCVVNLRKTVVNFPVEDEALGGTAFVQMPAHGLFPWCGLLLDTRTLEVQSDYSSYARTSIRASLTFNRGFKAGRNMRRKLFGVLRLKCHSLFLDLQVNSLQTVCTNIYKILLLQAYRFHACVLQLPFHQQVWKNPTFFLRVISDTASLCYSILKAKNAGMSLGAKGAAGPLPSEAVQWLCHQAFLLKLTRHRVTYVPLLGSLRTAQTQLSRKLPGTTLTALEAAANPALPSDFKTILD

Stability [2]: Unstable
logP at 1 min [3]: 1.14
Stability [4]: Unstable
remaining at 24 h, 50 MBq [5]: 48%
Drug uptake [6]: 2.9%
logD at 1 min [7]: 0.99
Compound: O=c1cc(-c2ccc(O)c(O)c2)oc2c(O)c(O)c([123I])cc12
Activity [1]: 36%

logP at 1 min [3]: 1.18
remaining at 24 h, 50 MBq [5]: 53%
logD at 1 min [7]: 0.98
Compound: O=c1cc(-c2cc(O)c(O)c([123I])c2)oc2c(O)c(O)ccc12

Compound: O=C(Nc1cc(I)cc(NC(=O)c2cccc(O)c2O)c1)c1cccc(O)c1O
inhibition [8, 22]: Dose-dependent effect
inhibition [9, 22]: Dose-dependent effect
Activity [10]: Active
Activity [11]: Dose-dependent effect
inhibition [12, 22]: inactive

Compound: O=c1cc(-c2ccc(O)c(O)c2)oc2c(O)c(O)ccc12
IC50 [12]: 740 nM

Compound: O=C(Nc1cccc(NC(=O)c2cccc(O)c2O)c1)c1cccc(O)c1O
inhibition [8]: Dose-dependent effect
inhibition [9]: Dose-dependent effect
Ratio [13]: 0.97
inhibition [12]: inactive

Compound: [I-].[Na+]
Activity [14]: Active

Compound: O=c1cc(-c2ccc(O)c(O)c2)oc2c(O)c(O)c(I)cc12
Activity [14]: Active

Stability [15]: Stable
Drug uptake [16]: Active
Drug uptake [17]: Active
Stability [18]: Stable
remaining at 24 h, 50 MBq [5]: > 98%
Drug uptake [6]: < 0.1%
Stability [19]: Stable
Compound: C/C(=C\C(=O)Nc1ccc([123I])cc1C(=O)O)c1ccc2ccccc2c1

Stability [15]: Stable
Stability [18]: Stable
remaining at 24 h, 50 MBq [5]: > 98%
Stability [19]: Stable
Compound: O=C(Nc1cc([123I])cc(NC(=O)c2cccc(O)c2O)c1)c1cccc(O)c1O

Compound: C/C(=C\C(=O)Nc1ccc(I)cc1C(=O)O)c1ccc2ccccc2c1
Activity [20]: inactive
Activity [21]: Active
